Results taken from ChEMBL document CHEMBL3217724, “Synthesis and evaluation of a series of benzothiophene acrylonitrile analogs as anticancer agents” (Medchemcomm, 2013).

How the values were obtained:
Format in all cases: functional
MCF7 = assay: Growth inhibition of human MCF7 cells
Method in brief: (§1)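 NCI 60-human-cancer-cell-line panel, five-dose screen after a preliminary screen. GI50 is the molar concentration giving 50% growth inhibition.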

TK-10 = assay: Growth inhibition of human TK10 cells
Method in brief: (§2)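 NCI 60-cell-line panel, five-dose screen; GI50 is the molar concentration giving 50% growth inhibition.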

[1] = Growth inhibition of human Hs578T cells; conditions: Hs-578T; method in brief: as §1
NCI-H226 = assay: Growth inhibition of human NCI-H226 cells; method in brief: as §1
RPMI-8226 = assay: Growth inhibition of human RPMI8226 cells; method in brief: as §1
SF-268 = assay: Growth inhibition of human SF268 cells; method in brief: as §1
CAKI-1 = assay: Growth inhibition of human Caki1 cells; method in brief: as §1
[2] = Growth inhibition of human HCC2998 cells; conditions: HCC 2998; method in brief: as §1
[3] = Growth inhibition of human OVCAR8 cells; conditions: OVCAR-8; method in brief: as §1
MDA-MB-231 = assay: Growth inhibition of human MDA-MB-231 cells; method in brief: as §1
[4] = Growth inhibition of human NCI-ADR-RES cells; method in brief: as §1
DU-145 = assay: Growth inhibition of human DU145 cells; method in brief: as §1
786-0 = assay: Growth inhibition of human 786-0 cells; method in brief: as §1
MDA-MB-435 = assay: Growth inhibition of human MDA-MB-435 cells; method in brief: as §1
SK-MEL-28 = assay: Growth inhibition of human SK-MEL-28 cells; method in brief: as §1
[5] = Growth inhibition of human OVCAR5 cells; conditions: OVCAR-5; method in brief: as §1
A498 = assay: Growth inhibition of human A498 cells; method in brief: as §1
[6] = Growth inhibition of human UACC257 cells; conditions: UACC-257; method in brief: as §2
[7] = Growth inhibition of human SF539 cells; conditions: SF-539; method in brief: as §1
ACHN = assay: Growth inhibition of human ACHN cells; method in brief: as §1
[8] = Growth inhibition of human BT549 cells; conditions: BT-549; method in brief: as §1
SK-MEL-5 = assay: Growth inhibition of human SK-MEL-5 cells; method in brief: as §1
HL-60(TB) = assay: Growth inhibition of human HL-60(TB) cells; method in brief: as §1
[9] = Growth inhibition of human OVCAR4 cells; conditions: OVCAR-4; method in brief: as §1
IGROV-1 = assay: Growth inhibition of human IGROV1 cells; method in brief: as §1
Malme-3M = assay: Growth inhibition of human MALME-3M cells; method in brief: as §1
[10] = Growth inhibition of human LOXIMVI cells; conditions: LOX IMVI; method in brief: as §1
PC-3 = assay: Growth inhibition of human PC3 cells; method in brief: as §1
SK-MEL-2 = assay: Growth inhibition of human SK-MEL-2 cells; method in brief: as §1
[11] = Growth inhibition of human HCT15 cells; conditions: HCT-15; method in brief: as §1
HCT-116 = assay: Growth inhibition of human HCT116 cells; method in brief: as §1
SR = assay: Growth inhibition of human SR cells; method in brief: as §2
SN12C = assay: Growth inhibition of human SN12C cells; method in brief: as §2
[12] = Growth inhibition of human HOP92 cells; conditions: HOP-92; method in brief: as §1
CCRF-CEM = assay: Growth inhibition of human CCRF-CEM cells; method in brief: as §1
HOP-62 = assay: Growth inhibition of human HOP62 cells; method in brief: as §1
T47D = assay: Growth inhibition of human T47D cells; method in brief: as §2
M14 = assay: Growth inhibition of human M14 cells; method in brief: as §1
[13] = Growth inhibition of human RXF393 cells; conditions: RXF 393; method in brief: as §1
[14] = Growth inhibition of human MOLT4 cells; conditions: MOLT-4; method in brief: as §1
K562 = assay: Growth inhibition of human K562 cells; method in brief: as §1
[15] = Growth inhibition of human EKVX cells; method in brief: as §1
SW-620 = assay: Growth inhibition of human SW620 cells; method in brief: as §2
NCI-H522 = assay: Growth inhibition of human NCI-H522 cells; method in brief: as §1
[16] = Growth inhibition of human OVCAR3 cells; conditions: OVCAR-3; method in brief: as §1
NCI-H322M = assay: Growth inhibition of human NCI-H322M cells; method in brief: as §1
NCI-H23 = assay: Growth inhibition of human NCI-H23 cells; method in brief: as §1
[17] = Growth inhibition of human UO31 cells; conditions: UO-31; method in brief: as §2
[18] = Growth inhibition of human UACC62 cells; conditions: UACC-62; method in brief: as §2
A549 = assay: Growth inhibition of human A549 cells; method in brief: as §1
[19] = Growth inhibition of human SF295 cells; conditions: SF-295; method in brief: as §1
SNB-75 = assay: Growth inhibition of human SNB75 cells; method in brief: as §2
SK-OV-3 = assay: Growth inhibition of human SKOV3 cells; method in brief: as §2
KM12 = assay: Growth inhibition of human KM12 cells; method in brief: as §1
HT-29 = assay: Growth inhibition of human HT-29 cells; method in brief: as §1
SNB-19 = assay: Growth inhibition of human SNB19 cells; method in brief: as §2
COLO 205 = assay: Growth inhibition of human COLO205 cells; method in brief: as §1
U-251 = assay: Growth inhibition of human U251 cells; method in brief: as §2
NCI-H460 = assay: Growth inhibition of human NCI-H460 cells; method in brief: as §1

COc1ccc(/C(C#N)=C/c2cc3ccccc3s2)cc1OC
GI50 (MCF7): 0.0478 µM | GI50 (TK-10): 0.0452 µM | GI50 [1]: 0.03 µM | GI50 (NCI-H226): > 0.1 µM | GI50 (RPMI-8226): 0.0298 µM | GI50 (SF-268): 0.0452 µM | GI50 (CAKI-1): 0.0827 µM | GI50 [2]: 0.0665 µM | GI50 [3]: 0.0251 µM | GI50 (MDA-MB-231): 0.0269 µM | GI50 [4]: 0.0105 µM | GI50 (DU-145): 0.0366 µM | GI50 (786-0): 0.0337 µM | GI50 (MDA-MB-435): 0.01 µM | GI50 (SK-MEL-28): > 0.1 µM | GI50 [5]: 0.05 µM | GI50 (A498): 0.0266 µM | GI50 [6]: > 0.1 µM | GI50 [7]: 0.0106 µM | GI50 (ACHN): 0.0854 µM | GI50 [8]: 0.0283 µM | GI50 (SK-MEL-5): 0.021 µM | GI50 (HL-60(TB)): 0.0222 µM | GI50 [9]: > 0.1 µM | GI50 (IGROV-1): 0.0618 µM | GI50 (Malme-3M): > 0.1 µM | GI50 [10]: 0.0607 µM | GI50 (PC-3): 0.0297 µM | GI50 (SK-MEL-2): > 0.1 µM | GI50 [11]: 0.0482 µM | GI50 (HCT-116): 0.0411 µM | GI50 (SR): 0.01 µM | GI50 (SN12C): 0.0136 µM | GI50 [12]: > 0.1 µM | GI50 (CCRF-CEM): 0.0286 µM | GI50 (HOP-62): 0.047 µM | GI50 (T47D): > 0.1 µM | GI50 (M14): 0.0611 µM | GI50 [13]: 0.0909 µM | GI50 [14]: 0.0535 µM | GI50 (K562): 0.0354 µM | GI50 [15]: 0.0908 µM | GI50 (SW-620): 0.0242 µM | GI50 (NCI-H522): 0.01 µM | GI50 [16]: 0.022 µM | GI50 (NCI-H322M): 0.0315 µM | GI50 (NCI-H23): 0.0579 µM | GI50 [17]: 0.0187 µM | GI50 [18]: 0.0459 µM | GI50 (A549): 0.07 µM | GI50 [19]: 0.01 µM | GI50 (SNB-75): 0.0137 µM | GI50 (SK-OV-3): 0.0634 µM | GI50 (KM12): 0.01 µM | GI50 (HT-29): 0.0318 µM | GI50 (SNB-19): 0.0444 µM | GI50 (COLO 205): 0.0361 µM | GI50 (U-251): 0.064 µM | GI50 (NCI-H460): 0.0354 µM
